Data taken from ChEMBL document CHEMBL4376888, “Discovery of Potent, Selective, and Direct Acid Sphingomyelinase Inhibitors with Antidepressant Activity” (J Med Chem, 2020).
Active and inactive are the calls of the source. No cut-off for these calls is given here.

Experiments:
[1] = molecular target: T1, Sphingomyelin phosphodiesterase (Homo sapiens, UniProt P17405); experiment: Inhibition of human Huh7 cell derived acid sphingomyelinase using NBD-sphingomyelin as substrate after 30 mins by fluorescence based assay
T1 sequence (P17405 whole entry): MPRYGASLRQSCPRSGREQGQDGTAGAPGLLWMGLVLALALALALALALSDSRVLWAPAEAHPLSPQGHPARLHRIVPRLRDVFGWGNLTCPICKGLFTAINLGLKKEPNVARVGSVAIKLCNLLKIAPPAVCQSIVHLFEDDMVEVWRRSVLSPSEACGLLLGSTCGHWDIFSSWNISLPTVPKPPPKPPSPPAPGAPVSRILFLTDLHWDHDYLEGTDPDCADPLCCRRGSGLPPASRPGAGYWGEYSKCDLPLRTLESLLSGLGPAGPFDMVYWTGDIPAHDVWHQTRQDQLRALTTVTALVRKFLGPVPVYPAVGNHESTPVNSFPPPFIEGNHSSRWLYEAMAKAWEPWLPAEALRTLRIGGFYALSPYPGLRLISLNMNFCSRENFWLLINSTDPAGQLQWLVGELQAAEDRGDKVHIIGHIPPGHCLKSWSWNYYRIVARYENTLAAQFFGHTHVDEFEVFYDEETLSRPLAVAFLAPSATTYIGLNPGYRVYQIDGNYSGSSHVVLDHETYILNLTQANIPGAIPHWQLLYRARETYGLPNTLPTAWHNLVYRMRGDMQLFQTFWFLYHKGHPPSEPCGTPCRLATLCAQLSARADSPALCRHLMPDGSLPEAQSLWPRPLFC
Summary of the method: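 Cultured cells were lysed in 25 mM Tris-HCl pH 7.4, 5 mM EDTA, sonicated and cleared at 300 g. 400 μg protein incubated with NBD-sphingomyelin in 100 mM sodium acetate pH 4.7, 1% Triton X-100, 40 mM CaCl2, 100 μM ZnCl2. Inhibitors added in DMSO, 37 °C, 30 min. Stopped with chloroform/methanol 2:1; NBD-ceramide fluorescence after TLC.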

[2] = molecular target: T1, Sphingomyelin phosphodiesterase; experiment: Inhibition of acid sphingomyelinase (unknown origin)
[3] = molecular target: T2, Sphingomyelin phosphodiesterase 2 (Homo sapiens) (UniProt O60906); experiment: Inhibition of neutral sphingomyelinase (unknown origin) at 100 uM using NBD-sphingomyelin as substrate after 30 mins by fluorescence based assay
T2 sequence (whole entry): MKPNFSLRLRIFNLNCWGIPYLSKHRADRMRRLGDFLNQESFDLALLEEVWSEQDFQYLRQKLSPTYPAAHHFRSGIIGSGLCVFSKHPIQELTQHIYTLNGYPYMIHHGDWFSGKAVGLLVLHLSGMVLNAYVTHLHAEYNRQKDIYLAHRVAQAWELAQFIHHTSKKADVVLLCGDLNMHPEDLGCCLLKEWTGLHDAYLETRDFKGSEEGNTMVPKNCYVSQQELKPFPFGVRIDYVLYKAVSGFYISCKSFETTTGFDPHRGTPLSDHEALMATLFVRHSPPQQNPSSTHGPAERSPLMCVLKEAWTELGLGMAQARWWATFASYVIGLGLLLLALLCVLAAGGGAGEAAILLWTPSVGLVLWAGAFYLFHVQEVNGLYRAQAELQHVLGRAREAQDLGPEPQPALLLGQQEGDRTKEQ
Summary of the method: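 Neutral sphingomyelinase assay run as the ASM cell-extract assay (NBD-sphingomyelin, 37 °C, 30 min, chloroform/methanol extraction, TLC, NBD-ceramide fluorescence). Buffer was 200 mM Tris-HCl pH 7.4 with 10 mM MgCl2 and 10 mM dithiothreitol. Tested at 100 μM.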

[4] = molecular target: T1, Sphingomyelin phosphodiesterase; experiment: Inhibition of recombinant human acid sphingomyelinase (His62 to Pro628 residues) using NBD-sphingomyelin as substrate after 30 mins by fluorescence based assay
Summary of the method: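 Buffer 100 mM sodium acetate pH 4.7, 1% Triton X-100, 40 mM CaCl2, 100 μM ZnCl2. Inhibitors in DMSO at various concentrations, 37 °C, 30 min. NBD-ceramide fluorescence after chloroform/methanol extraction and TLC.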

[5] = Solubility of the compound in physiological saline; assay type: physicochemical; details: buffer
Rattus norvegicus [6] = experiment: Antidepressant activity in Sprague-Dawley rat model of reserpine-induced depression assessed as increase in time passing the grid at 12 mg/kg, ip administered twice daily for 2 weeks measured for 5 mins by open field test; assay type: functional, organism-based
Summary of the method: (§1)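 Female SD rats (6-8 weeks, 200 g) given reserpine 4 mg/Kg ip daily to induce depression; test agent in 5 % DMSO, 2 % Tween 80, 5 % glucose, ip twice a day for two weeks. Each rat placed in the central square of a 100 cm × 100 cm box (25 squares, walls ~42 cm); centre time, grid crossings, rearing and grooming recorded over 5 min, 7:30–12:00; n = 8.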

Rattus norvegicus [7] = experiment: Antidepressant activity in Sprague-Dawley rat model of reserpine-induced depression assessed as increase in grooming frequency at 12 mg/kg, ip administered twice daily for 2 weeks measured for 5 mins by open field test; assay type: functional, organism-based; summary of the method: as §1
NIH3T3 = experiment: Cytotoxicity against mouse NIH/3T3 cells assessed as reduction in cell viability after 24 hrs by MTT assay; assay type: cell-based; details: mouse, nih3t3, 24 h
Summary of the method: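 NIH3T3 cells in DMEM with 10 % FBS at 37 °C, 5 % CO₂, grown overnight, then inhibitor added for 24 h; viability read by MTT.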

Rattus norvegicus [8] = experiment: Reversal of reserpine-induced inhibition of neurogenesis in Sprague-Dawley rat hippocampus at 12 mg/kg, ip administered twice daily for 2 weeks by EDU-incorporation assay; assay type: functional, organism-based
Summary of the method: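 Reserpine-depressed female SD rats (4 mg/Kg ip daily; drug ip twice daily for two weeks) injected with EdU 8 mg/kg twice in 1 day, killed 96 h later. Frozen brain sections washed with glycine and PBS, Click-iT stained 30 min, Hoechst 33342 30 min; hippocampal proliferation scored by fluorescence microscopy; n = 5.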

Rattus norvegicus [9] = experiment: Antidepressant activity in Sprague-Dawley rat model of reserpine-induced depression assessed as increase in frequency of upright at 12 mg/kg, ip administered twice daily for 2 weeks measured for 5 mins by open field test; assay type: functional, organism-based; summary of the method: as §1
Rattus norvegicus [10] = experiment: Antidepressant activity in Sprague-Dawley rat model of reserpine-induced depression assessed as reduction in total time spent in center at 12 mg/kg, ip administered twice daily for 2 weeks measured for 5 mins by open field test; assay type: functional, organism-based; summary of the method: as §1

**Q.** For `CCc1nc(-c2ccc(COc3cccc(C(=O)NO)c3)cc2)no1`, which IC50 [1] is on record?
**A.** 34.7 µM

**Q.** For `O=C(NO)c1cccc(OCc2ccc(-c3noc(-c4cccc(F)c4)n3)cc2)c1`, which IC50 [1] is on record?
**A.** > 100 µM

**Q.** For `O=C(NO)c1cccc(OCc2ccc(-c3noc(-c4ccc(Br)cc4)n3)cc2)c1`, which IC50 [1] is on record?
**A.** > 100 µM

**Q.** With `CCCCCCCCCCCCC/C=C/[C@H](O)[C@@H](COP(=O)([O-])OCC[N+](C)(C)C)NC(=S)NC(C)(C)C` as the molecule, how does the Ki [2] read?
**A.** 70 µM

**Q.** For `COc1ccc(C(=O)NO)cc1OCc1ccc(-c2ccc(Cl)cc2)cc1`, which inhibition [3] is on record?
**A.** inactive

**Q.** What about the IC50 [1] of the same molecule?
**A.** 0.34 µM

**Q.** And the IC50 [4]?
**A.** 8.07 µM

**Q.** And the solubility [5]?
**A.** Insoluble

**Q.** For `COc1ccc(C(=O)NO)cc1OCc1ccc(-c2cccnc2)cc1`, which inhibition [3] is on record?
**A.** inactive

**Q.** And the IC50 [1]?
**A.** 4.97 µM

**Q.** What about the IC50 [4] of the same molecule?
**A.** 3.83 µM

**Q.** Which IC50 [1] does the source give for `O=C(NO)c1cccc(OCc2ccc(-c3cccnc3)cc2)c1` here?
**A.** 52.3 µM

**Q.** With `COc1c(O)cc2oc3cc(O)c(CC=C(C)C)c(O)c3c(=O)c2c1CC=C(C)C` [MANGOSTIN] as the molecule, how does the IC50 [1] read?
**A.** 14.1 µM

**Q.** Which IC50 [1] does the source give for `O=C(NO)c1cccc(OCc2ccc(-c3noc(Cc4ccccc4)n3)cc2)c1` here?
**A.** 7.83 µM

**Q.** What about the IC50 [4] of the same molecule?
**A.** 4.93 µM

**Q.** Which Activity (Rattus norvegicus [6]) does the source give for `CN(C)CCC=C1c2ccccc2CCc2ccccc21` [AMITRIPTYLINE] here?
**A.** Active

**Q.** What about the Activity (Rattus norvegicus [7]) of the same molecule?
**A.** Active

**Q.** What about the Activity (NIH3T3) of the same molecule?
**A.** Non-Toxic

**Q.** What about the Activity (Rattus norvegicus [8]) of the same molecule?
**A.** Active

**Q.** What about the Activity (Rattus norvegicus [9]) of the same molecule?
**A.** Active

**Q.** And the Activity (Rattus norvegicus [10])?
**A.** Active

**Q.** For `COc1ccc(C(=O)NO)cc1OCc1ccc(-c2ccccc2)cc1`, which inhibition [3] is on record?
**A.** inactive

**Q.** And the solubility [5]?
**A.** Insoluble

**Q.** Which inhibition [3] does the source give for `COc1ccc(C(=O)NO)cc1OCc1noc(-c2ccc(Cl)cc2)n1` here?
**A.** inactive

**Q.** What about the IC50 [1] of the same molecule?
**A.** 21.6 µM

**Q.** For `COc1ccc(-c2nc(COc3cc(C(=O)NO)ccc3OC)no2)cc1OC`, which IC50 [1] is on record?
**A.** 13.8 µM

**Q.** What does the source list for `COc1ccc(C(=O)NO)cc1OCc1noc(-c2cccc(Cl)c2)n1`?
**A.** inhibition [3]: inactive; IC50 [1]: 9.22 µM

**Q.** Which results are given for `O=C(NO)c1cc(OCc2ccc(-c3ccccc3)cc2)no1`?
**A.** inhibition [3]: inactive; IC50 [1]: 0.88 µM; IC50 [4]: 4.09 µM

**Q.** With `O=C(NO)c1cccc(OCc2ccc(-c3ccccc3)cc2)c1` as the molecule, how does the inhibition [3] read?
**A.** inactive

**Q.** What about the IC50 [1] of the same molecule?
**A.** 19.6 µM

**Q.** And the solubility [5]?
**A.** Insoluble

**Q.** Which IC50 [1] does the source give for `O=C(NO)c1cccc(OCc2ccc(-c3ccc(Cl)cc3)cc2)c1` here?
**A.** 8.96 µM

**Q.** What about the IC50 [4] of the same molecule?
**A.** 0.36 µM

**Q.** And the solubility [5]?
**A.** Insoluble

**Q.** With `CCCCCCCCCCOc1cc(C(=O)NO)ccc1OC` as the molecule, how does the IC50 [4] read?
**A.** 0.89 µM

**Q.** With `CCCCCCCC(N)(P(=O)(O)O)P(=O)(O)O` as the molecule, how does the IC50 [2] read?
**A.** 0.02 µM

**Q.** With `CCCCCCc1ccc(COc2cccc(C(=O)NO)c2)cc1` as the molecule, how does the inhibition [3] read?
**A.** inactive

**Q.** And the solubility [5]?
**A.** Insoluble

**Q.** Which inhibition [3] does the source give for `CCCCCCCCCCOc1cc(C(=O)NO)on1` here?
**A.** inactive

**Q.** What about the IC50 [1] of the same molecule?
**A.** 0.36 µM

**Q.** What about the IC50 [4] of the same molecule?
**A.** 2.2 µM

**Q.** Which inhibition [3] does the source give for `O=C(NO)c1cccc(OCc2ccc(-c3noc(CCc4ccccc4)n3)cc2)c1` here?
**A.** inactive

**Q.** And the IC50 [1]?
**A.** 1.73 µM

**Q.** And the IC50 [4]?
**A.** 4.25 µM

**Q.** For `O=C(NO)c1cccc(OCc2ccc(-c3noc(-c4ccccc4)n3)cc2)c1`, which IC50 [1] is on record?
**A.** > 100 µM

**Q.** With `CCOc1ccc2oc(-c3cc(Br)cc4c3OCOC4)c(N)c(=O)c2c1` as the molecule, how does the IC50 [2] read?
**A.** 3.1 µM

**Q.** With `CCCCCCc1ccc(COc2cc(C(=O)NO)ccc2OC)cc1` as the molecule, how does the inhibition [3] read?
**A.** inactive

**Q.** What about the solubility [5] of the same molecule?
**A.** Insoluble

**Q.** With `COc1ccc(C(=O)NO)cc1OCc1ccc(-c2noc(-c3ccc(Br)cc3)n2)cc1` as the molecule, how does the IC50 [1] read?
**A.** > 100 µM
